Structures are written as SMILES. Where only a bound is given, the exact number is not on record here.

The nature of data set [1]: Solubility of the compound in water at pH 7.4. It is filed as physicochemical. The method in brief:
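Hydrochloride salts, solubility measured in phosphate-buffered saline at pH 7.4.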

The target of data set [2] is Adenosine receptors; A1 & A3 (Homo sapiens) (UniProt P30542+P0DMS8). In words: Selectivity ratio of Ki for human adenosine A1 receptor to Ki for human adenosine A3 receptor.
The next data set addresses T1, Adenosine receptor A1 (Homo sapiens, UniProt P30542).
T1 sequence (P30542 whole entry): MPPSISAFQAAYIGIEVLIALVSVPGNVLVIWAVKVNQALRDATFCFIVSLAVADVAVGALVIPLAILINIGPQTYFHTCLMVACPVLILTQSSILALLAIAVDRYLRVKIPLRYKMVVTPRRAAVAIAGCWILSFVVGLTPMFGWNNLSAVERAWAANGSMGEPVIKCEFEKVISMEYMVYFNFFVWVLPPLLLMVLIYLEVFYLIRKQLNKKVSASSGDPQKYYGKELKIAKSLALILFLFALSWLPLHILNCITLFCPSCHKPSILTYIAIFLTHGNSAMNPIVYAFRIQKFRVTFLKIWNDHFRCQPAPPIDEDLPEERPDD
The data set is described as follows: Displacement of [3H]DPCPX from human adenosine A1 receptor expressed in CHO cells after 120 mins by scintillation counter. It is filed as cell-based. The gist of the method: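 Membranes from CHO cells expressing human A1 (50 μg protein), in 50 mM Tris-HCl pH 7.4, pretreated with adenosine deaminase 2 IU/mL. [³H]DPCPX 1 nM, 6–8 test concentrations, 120 min at 25 °C. Nonspecific binding with 1 μM DPCPX. GF/B filtration. Ki by Cheng–Prusoff.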

For a further data set, the target named is Adenosine receptor A2a (Homo sapiens, UniProt P29274). In words: Displacement of [3H]ZM241385 from human adenosine A2A receptor expressed in CHO cells after 60 mins by scintillation counter. The class given is cell-based. The gist of the method:
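Membranes from CHO cells expressing human A2A (50 μg protein), in 50 mM Tris-HCl, 10 mM MgCl2, pH 7.4, adenosine deaminase pretreated. [³H]ZM241385 2 nM, 6–8 concentrations, 60 min at 4 °C. Nonspecific binding with 1 μM ZM241385. Filtration, scintillation counting. Ki by Cheng–Prusoff. 3–4 experiments in duplicate.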

For a further data set, the target named is T2, Adenosine receptor A2b (Homo sapiens, UniProt P29275).
T2 sequence (P29275 whole entry): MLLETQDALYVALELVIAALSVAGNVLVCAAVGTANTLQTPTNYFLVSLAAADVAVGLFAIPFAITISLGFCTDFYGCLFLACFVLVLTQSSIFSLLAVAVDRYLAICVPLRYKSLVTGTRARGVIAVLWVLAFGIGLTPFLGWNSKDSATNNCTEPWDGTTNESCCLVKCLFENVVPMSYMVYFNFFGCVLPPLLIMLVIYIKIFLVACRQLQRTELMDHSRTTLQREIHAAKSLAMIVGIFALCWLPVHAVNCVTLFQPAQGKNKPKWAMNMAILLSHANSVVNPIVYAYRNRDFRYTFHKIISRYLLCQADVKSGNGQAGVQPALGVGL
The data set is described as follows: Antagonist activity at human adenosine A2B receptor expressed in CHO cells assessed as inhibition of NECA-induced cAMP production. The class given is functional, cell-based. The gist of the method: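 Intact CHO cells (1 × 10⁶/assay) expressing human A2B, in buffer pH 7.4 with 2 IU/mL adenosine deaminase and Ro 20-1724. Preincubated 10 min at 37 °C. NECA 100 nM stimulus. Stopped with cold 6% TCA, ether-extracted, cAMP measured by competition protein binding with [³H]cAMP. IC50 from sigmoid nonlinear regression.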

The target of data set [3] is T3, Adenosine receptor A3 (Homo sapiens, UniProt P0DMS8).
T3 sequence (P0DMS8 whole entry): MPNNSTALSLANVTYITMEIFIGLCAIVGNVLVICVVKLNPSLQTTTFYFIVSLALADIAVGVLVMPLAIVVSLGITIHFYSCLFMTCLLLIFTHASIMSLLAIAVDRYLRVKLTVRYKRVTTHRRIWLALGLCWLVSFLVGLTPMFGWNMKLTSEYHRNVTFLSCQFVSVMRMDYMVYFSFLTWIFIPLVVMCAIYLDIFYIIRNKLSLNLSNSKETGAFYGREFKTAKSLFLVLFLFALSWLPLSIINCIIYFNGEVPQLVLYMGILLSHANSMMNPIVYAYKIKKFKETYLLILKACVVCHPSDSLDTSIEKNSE
The data set is described as follows: Displacement of [3H]MRE-3008-F20 from human adenosine A3 receptor expressed in CHO cells after 120 mins by scintillation counter. The class given is cell-based.

Data set [4] deals with T3, Adenosine receptor A3. The data set is described as follows: Antagonist activity at human adenosine A3 receptor expressed in CHO cells assessed as forskolin/C1-IB-MECA-induced inhibition of cAMP production. The class given is functional, cell-based. The gist of the method: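 Intact CHO cells (1 × 10⁶/assay) expressing human A3, in buffer pH 7.4 with 2 IU/mL adenosine deaminase and Ro 20-1724. Preincubated 10 min at 37 °C. Forskolin 1 μM with Cl-IB-MECA 100 nM. Stopped with cold 6% TCA, cAMP measured by [³H]cAMP competition protein binding. IC50 by sigmoid nonlinear regression.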

Adenosine receptor A2a, sequence (P29274 whole entry): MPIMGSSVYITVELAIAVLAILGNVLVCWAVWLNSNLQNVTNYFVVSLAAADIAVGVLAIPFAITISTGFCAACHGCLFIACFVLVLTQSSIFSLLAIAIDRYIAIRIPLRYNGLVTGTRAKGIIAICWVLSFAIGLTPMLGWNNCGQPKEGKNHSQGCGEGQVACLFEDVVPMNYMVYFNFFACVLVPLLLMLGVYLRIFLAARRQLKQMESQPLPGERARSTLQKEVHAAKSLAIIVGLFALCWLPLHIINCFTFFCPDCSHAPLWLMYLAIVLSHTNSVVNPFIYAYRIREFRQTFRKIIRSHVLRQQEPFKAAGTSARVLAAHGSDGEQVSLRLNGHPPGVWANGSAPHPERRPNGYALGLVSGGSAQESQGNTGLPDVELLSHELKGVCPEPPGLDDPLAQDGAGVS

In data set [1], `Cl.Cn1cc2c(nc(NC(=O)Nc3ccncc3)n3nc(-c4ccco4)nc23)n1` had a solubility of less than 100 µg/mL.
Turning to `Cn1cc2c(nc(NC(=O)NC3CCN(Cc4ccc(C#N)cc4)CC3)n3nc(-c4ccco4)nc23)n1`, the Ratio Ki in data set [2] amounted to 14. Moreover, the Ki on Adenosine receptor A1 turned out to be 0.166 µM; on Adenosine receptor A2a, 2.22 µM; at Adenosine receptor A3 [3], 0.0118 µM. Besides, the IC50 was more than 5 µM on Adenosine receptor A2b and 0.04 µM on Adenosine receptor A3 [4].
The molecule `CN1CCC(NC(=O)Nc2nc3nn(C)cc3c3nc(-c4ccco4)nn23)CC1.Cl` came in with a solubility in data set [1] of 15000 µg/mL.
Take `COc1ccc(CN2CCC(NC(=O)Nc3nc4nn(C)cc4c4nc(-c5ccco5)nn34)CC2)cc1`: the Ratio Ki in data set [2] worked out at 87. The Ki at Adenosine receptor A1 is 1.16 µM; on Adenosine receptor A2a it was more than 5 µM; at Adenosine receptor A3 [3], 0.0133 µM. The IC50 is more than 5 µM on Adenosine receptor A2b and 0.045 µM on Adenosine receptor A3 [4].
Consider `Cn1cc2c(nc(NC(=O)NC3CCN(C(=O)NCCCc4ccccc4)CC3)n3nc(-c4ccco4)nc23)n1`, for which the Ratio Ki in data set [2] was 7.7. In addition, the Ki is 0.112 µM on Adenosine receptor A1, 1.64 µM on Adenosine receptor A2a and 0.0145 µM on Adenosine receptor A3 [3]. For the same molecule, the IC50 on Adenosine receptor A2b came to 1.54 µM; at Adenosine receptor A3 [4] it was 0.046 µM.
With `Cc1ccc(CN2CCC(NC(=O)Nc3nc4nn(C)cc4c4nc(-c5ccco5)nn34)CC2)cc1`, in data set [2], the Ratio Ki came to 107. For the same molecule, the Ki is 1.48 µM on Adenosine receptor A1, more than 5 µM on Adenosine receptor A2a and 0.0138 µM on Adenosine receptor A3 [3]. Besides, the IC50 is more than 5 µM at Adenosine receptor A2b and 0.05 µM on Adenosine receptor A3 [4].
On to `C#CCN1CCC(NC(=O)Nc2nc3nn(C)cc3c3nc(-c4ccco4)nn23)CC1.Cl`, for which, in data set [1], the concentration in solution (solubility) was 8000 µg/mL.
On to `Cl.Cn1cc2c(nc(NC(=O)NC3CCN(Cc4ccc(F)cc4)CC3)n3nc(-c4ccco4)nc23)n1`, for which the solubility in data set [1] amounted to 8000 µg/mL.
Regarding `Cl.Cn1cc2c(nc(NC(=O)NC3CCN(CC4CCCCC4)CC3)n3nc(-c4ccco4)nc23)n1`, the Ratio Ki in data set [2] was determined as 351. Further, the Ki on Adenosine receptor A1 is 3.41 µM; on Adenosine receptor A2a, more than 5 µM; at Adenosine receptor A3 [3], 0.0097 µM. Also, the values for the IC50 on Adenosine receptor A2b and at Adenosine receptor A3 [4] were more than 5 µM and 0.03 µM, respectively. This molecule also registered a solubility in data set [1] of 8000 µg/mL.

For the origin of these results see ChEMBL document CHEMBL2069218, “Water-soluble pyrazolo[4,3-e][1,2,4]triazolo[1,5-c]pyrimidines as human A₃ adenosine receptor antagonists” (J Med Chem, 2012).
